The subject of data set [1] is Rhesus monkey. Kind of data set: Toxicity in monkey at 30 mg/kg/day for 28 days. As to conditions: in vivo, 672 h. The data set is classed as organism-based, Macaca mulatta.
Data set [2] in a line: Hepatic extraction in hamster liver S9 fractions at 2 uM by LC-MS/MS analysis. The data set is classed as ADME. The settings on record: cricetinae, s9, 2 µM; 2 µM. Put shortly:
(§1)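 Compound at 2 μM incubated with S9 fractions at 37 °C for 90 min with NADPH and UDPGA. Quenched with aqueous acetonitrile/methanol containing internal standard and analysed by LC-MS/MS. Half-life from an exponential fit assuming first-order kinetics. Hepatic extraction predicted from half-life using the well-stirred model.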

Data set [3] has as its system Rattus norvegicus. Kind of data set: Toxicity in rat at 1000 mg/kg/day for 28 days. The settings on record: in vivo, 672 h. The data set is classed as organism-based.
Data set [4] in a line: Half life in hamster intestinal S9 fractions at 2 uM by LC-MS/MS analysis. The format is ADME, Intestine. As to conditions: cricetinae, s9, 2 µM; 2 µM.
Data set [5] deals with Liver. As to the kind of experiment: Hepatic extraction in human liver S9 fractions at 2 uM by LC-MS/MS analysis. The format is ADME. As to conditions: s9, 2 µM, 2 µM. Put shortly: as §1
A short description of data set [6]: Permeability of the compound from basolateral to apical side in human Caco2 cells at 10 uM. The format is ADME, cell-based, Caco-2. As to conditions: caco-2, 10 µM, 10 µM. Put shortly:
(§2)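 Caco-2 permeability at 10 μM compound, measured in apical-to-basolateral and basolateral-to-apical directions.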
Background: Caco-2 cells form a polarised layer with tight junctions and transporters.

The nature of data set [7]: Permeability of the compound from apical to basolateral side in human Caco2 cells at 10 uM. The data set is classed as ADME, cell-based, Caco-2. The settings on record: caco-2, 10 µM, 10 µM. The method in brief:
as §2

For data set [8], the system named is Plasma. As to the kind of experiment: Half life in human plasma at 2 uM by LC-MS/MS analysis. The format is ADME, cell-free. The settings on record: 2 µM. The method in brief: (§3)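 Compound at 2 μM incubated in plasma at 37 °C for up to 4 h. Aliquots quenched with 9 volumes of acetonitrile containing internal standard, then centrifuged. Supernatant analysed by LC-MS/MS.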

Data set [9] is described as follows: Half life in hamster plasma at 2 uM by LC-MS/MS analysis. The data set is classed as ADME, cell-free. The settings on record: cricetinae, 2 µM. Put shortly: as §3
The species entered for data set [10] is Rattus norvegicus. Kind of data set: Toxicity in rat assessed as vacuolization in brain treated for 28 days by histopathology. As to conditions: in vivo, 672 h.
The subject of data set [11] is Hepatitis C virus. Kind of data set: Antiviral activity against HCV genotype 1b infected in human HuH7 cells by luciferase reporter gene assay. The data set is classed as functional, cell-based, Hepacivirus hominis. The method in brief:
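Luciferase-reporter genotype 1b subgenomic replicon in Huh-7 cells; EC50 is concentration giving 50% inhibition. Values are averages of at least three repeats.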
A general note: A reporter such as luciferase makes a cellular process visible.

In data set [12] the test system is Hepatitis C virus. Kind of data set: Antiviral activity against HCV genotype 4a infected in human HuH7 cells by luciferase reporter gene assay. The data set is classed as functional, cell-based, Hepacivirus hominis.
In data set [13] the test system is Hepatitis C virus. As to the kind of experiment: Antiviral activity against HCV genotype 1a infected in human HuH7 cells by luciferase reporter gene assay. The data set is classed as functional, cell-based, Hepacivirus hominis, subtype 1a.
Data set [14] can be described thus: Inhibition of human DNA polymerase-gamma.
A short description of data set [15]: Inhibition of human DNA polymerase-alpha.
Data set [16] in a line: Inhibition of HCV genotype 1b wild-type NS5B RNA dependent RNA polymerase. Also noted: species or system Hepatitis C virus subtype 1b.
The target of data set [17] is DNA polymerase beta (Homo sapiens, UniProt P06746). As to the kind of experiment: Inhibition of human DNA polymerase-beta.
The nature of data set [18]: Activity at human mitochondrial RNA polymerase assessed as incorporation rate relative to ATP. The data set is classed as ADME.
Data set [19] concerns RNA-directed RNA polymerase (Hepacivirus hominis), O39930 [UNDEFINED MUTATION]. As to the kind of experiment: Inhibition of HCV genotype 1b wild-type NS5B RNA dependent RNA polymerase S282T mutant relative to control. The settings on record: Hepatitis C virus subtype 1b.
A short description of data set [20]: Inhibition of human RNA polymerase-2.
Data set [21] is described as follows: Prodrug activation in human HuH7 cells infected with HCV genotype 1b assessed as((2R,3R,4R,5S)-5-(4-aminopyrrolo[1,2-f][1,2,4]triazin-7-yl)-3,4-dihydroxy-4-methyltetrahydrofuran-2-yl)methyl tetrahydrogen triphosphate formation per million cells at 10 uM after 6 hrs by LC-MS/MS analysis. The format is cell-based. The settings on record: huh-7, 6 h. The method in brief:
(§4)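 Huh-7 replicon cells grown in DMEM with 10% heat-inactivated FBS, penicillin-streptomycin and G418, plated to confluency (0.88×10^6 cells/well). Prodrug at 10 μM given as continuous incubation, sampled at 2, 6 and 24 h. Cells washed with ice-cold saline and extracted into 70% methanol overnight. Triphosphate quantified by LC-MS/MS (LLOQ 0.137 pmol/million cells). Duplicate wells, single experiment.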

A short description of data set [22]: Prodrug activation in human HuH7 cells infected with HCV genotype 1b assessed as ((2R,3R,4R,5S)-5-(4-aminopyrrolo[1,2-f][1,2,4]triazin-7-yl)-3,4-dihydroxy-4-methyltetrahydrofuran-2-yl)methyl tetrahydrogen triphosphate formation per million cells at 10 uM after 24 hrs by LC-MS/MS analysis. The format is cell-based. The settings on record: huh-7, 24 h. Put shortly: as §4

Data set [23] can be described thus: Prodrug activation in human HuH7 cells infected with HCV genotype 1b assessed as ((2R,3R,4R,5S)-5-(4-aminopyrrolo[1,2-f][1,2,4]triazin-7-yl)-3,4-dihydroxy-4-methyltetrahydrofuran-2-yl)methyl tetrahydrogen triphosphate formation per million cells at 10 uM after 2 hrs by LC-MS/MS analysis. As to conditions: huh-7, 2 h. The format is cell-based. The method in brief: as §4

Data set [24] deals with Huh-7. As to the kind of experiment: Cytotoxicity against human HuH7 cells. The format is cell-based.
The mark [25] stands for this setting: Hepatitis C virus, genotype 1b, Huh-7.

The EC50 is the concentration at which the effect is half-maximal. A word on the IC50: it is the concentration that inhibits the measured activity by half.

For the compound `CC(C)OC(=O)C1(NP(=O)(OC[C@H]2O[C@@H](c3cnc4c(N)ncnn34)[C@](C)(F)[C@@H]2O)Oc2ccccc2)CCC1` (stereo in doubt; 53), the Activity entry was “Non-Toxic” in data set [1], “Non-Toxic” in [3] and “Dose-dependent effect” in data set [10]. Moreover, the ERH in data set [2] turned out to be 90%; in data set [5] it was 76%. Further, the t1/2 in data set [4] is 1.65 h; in data set [8] it was 9.1 h; in data set [9] it was 3.63 h. For the same compound, the results for the permeability in [6] and in data set [7] were 9.3 ×10⁻⁶ cm/s and 1.7 ×10⁻⁶ cm/s, respectively. For the same compound, the half-maximal effective concentration (EC50) in [11] came to 3 µM; in data set [12] it was 0.44 µM; in [13], 0.8 µM.

Consider `C[C@@]1(F)[C@H](O)[C@@H](COP(=O)(O)OP(=O)(O)OP(=O)(O)O)O[C@H]1c1cnc2c(N)ncnn12`, for which the IC50 in data set [14] is above 200 µM; in data set [15] it was above 200 µM; in data set [16], 0.15 µM; in data set [17], above 200 µM; in data set [20], above 200 µM. Besides, the Activity in data set [18] was 0.04%. This compound also came in with a fold change (FC) in data set [19] of 5.9. For the same compound, the 50% effective concentration (EC50) in data set [11] (setting [25]) is above 89 µM.

Turning to `CCOC(=O)[C@H](C)N[P@@](=O)(O)OC[C@H]1O[C@@](C#N)(c2ccc3c(N)ncnn23)[C@](C)(O)[C@@H]1O`, the Drug metabolism in data set [21] amounted to 117 pmol; in data set [22], 83 pmol; in data set [23], 26 pmol. It took 1.45 µM to reach a half-maximal effect in data set [11] (setting [25]) (EC50). Also, the Activity result in data set [24] is recorded as “Non-Toxic”.

Source of the values: ChEMBL document CHEMBL4007470, “Discovery of a 2'-fluoro-2'-C-methyl C-nucleotide HCV polymerase inhibitor and a phosphoramidate prodrug with favorable properties” (Bioorg Med Chem Lett, 2017).
